# Calb FLC: C. albicans growth modulation with fluconazole; C. albicans CaCi-2 (fluconazole-resistant clinical isolate) + fluconazole, Alamar Blue growth, 48 h; AID 1979; actives 0.57% (n = 300,000); growth inhibition, % (no concentration beside the values);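 active = growth inhibition above about 58% in most replicates, limit read from the data, passing the limit was not always enough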;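 also: all wells also contain fluconazole at 8 µg/ml as a sub-toxic cotreatment; 0% = median of DMSO wells and 100% = median of geldanamycin control wells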
# SKKanGAS inh: inhibitors of SKKanGAS S. pyogenes growth in kanamycin (SK-promoter or general growth effect). actives 1.3% (n = 300,000). BacTiter-Glo, 6 h. inhibition, % at 7.5 µM. AID 1662;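 active = mean replicate score, as percent of positive control median, at least 50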;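 also: strain carries kanamycin resistance gene driven by streptokinase promoter and grows in 40 µg/ml kanamycin; loss of luminescence reflects streptokinase promoter inhibition or plain growth inhibition; 0% = median of DMSO wells and 100% = positive control at its reference dose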
# ARFGAP1 inh: inhibitors of rat ARFGAP1. inhibition, % at 16.5 µM. Q62848. Arfgap1-stimulated ARF1 GTP hydrolysis, GDP FP detection. actives 0.26% (n = 360,000). AID 651572;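 active = inhibition above a per-plate limit, mean inhibition of low control wells plus 3 SD, cut at about 25% in these data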;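 also: 0% = DMSO wells with enzyme and 100% = wells lacking Arfgap1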
# Target sequence (Q62848 1-136 limits assumed): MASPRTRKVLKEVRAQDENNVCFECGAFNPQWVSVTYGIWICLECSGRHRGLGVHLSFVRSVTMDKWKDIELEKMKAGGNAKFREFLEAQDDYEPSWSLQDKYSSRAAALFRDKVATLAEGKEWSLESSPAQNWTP
#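 material = rat Arfgap1 catalytic domain, aa 1-136 | also added = human ARF1(Δ1-17)-GTP substrate | compound dosing = one concentration, 16.5 µM, DMSO 1.26% | times = GTP hydrolysis reaction 2 h at 25 °C | measured by = FP, GDP Alexa 633 tracer displaced from anti-GDP antibody, 620/688 nm | evaluation = percent inhibition of Arfgap1-stimulated GTP hydrolysis | replication = single well per compound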
# HGIII-sPLA2 inh: Inhibits HGIII-sPLA2 liposome hydrolysis, primary screen; Q9NZ20; QFRET BODIPY PC-A2 liposome hydrolysis, fluorescence; inhibition, % at 12.2 µM; actives 0.56% (n = 370,000);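 active = inhibition above mean plus 3 SD of compounds lying within the high and low control bounds, cut at about 19% in these data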;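 also: 0% = median of test compound wells and 100% = no enzyme DMSO wells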
# ASAP1 inh: ASAP1 ArfGAP inhibition; Q9ULH1; ASAP1-stimulated ARF1 GTP hydrolysis, GDP FP detection; inhibition, % at 16.5 µM; actives 0.19% (n = 360,000); AID 624377; in the data active = inhibition above about 25%;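 also: 0% = vehicle with enzyme and substrate and 100% = no enzyme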
# Target sequence (Q9ULH1 325-724 limits assumed): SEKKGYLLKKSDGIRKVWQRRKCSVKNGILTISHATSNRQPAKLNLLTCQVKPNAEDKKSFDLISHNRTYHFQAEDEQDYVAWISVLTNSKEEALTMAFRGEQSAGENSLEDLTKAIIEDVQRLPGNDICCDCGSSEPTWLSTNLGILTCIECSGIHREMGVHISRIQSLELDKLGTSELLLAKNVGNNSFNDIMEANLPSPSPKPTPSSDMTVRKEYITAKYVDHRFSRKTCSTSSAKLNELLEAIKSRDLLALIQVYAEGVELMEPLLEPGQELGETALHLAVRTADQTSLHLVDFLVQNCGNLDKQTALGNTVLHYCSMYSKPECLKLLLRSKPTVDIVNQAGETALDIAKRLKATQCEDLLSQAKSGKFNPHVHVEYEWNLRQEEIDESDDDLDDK
# Active calls of the source: *; u = inconclusive; x = not tested or not shown; ! = not confirmed by another sample. The list is not random: actives were taken first. Their share in the collection is about 2.3%.
SMILES,Calb FLC,SKKanGAS inh,ARFGAP1 inh,HGIII-sPLA2 inh,ASAP1 inh
CCc1ccc(CNc2ccc3c(c2)ncn3C(C)(C)C)cc1,0.8,56.9*,3.5,-13.9,-3.7
CCn1c(=O)c(C(=O)NNC(=O)c2ccccc2Br)c(O)c2ccccc21,1.7,89.6*,1.2,18.5,4.5
CN1/C(=C\C(=S)NC(=O)c2ccccc2Cl)C(C)(C)c2ccccc21,-9.5,5.3,-9.5,17.6,1.1
O=C(Cn1nnc(-c2ccc(N3CCOCC3)cc2)n1)c1ccccc1,x,x,x,-46.5,x
CCn1c(C)nc2cc(C(=O)NNC(=S)Nc3ccc(Cl)cc3Cl)ccc21,95.3*,8.4,17.3,10.7,-2.8
COc1ccc2ccc3c(c2c1)N=CC1(O3)N(C)c2ccccc2C1(C)C (stereo unspecified),45.6,93.4*,x,x,x
CCOC(=O)c1c(CSC(=N)N)n(-c2ccc(Br)cc2)c2cc(Br)c(OC(C)=O)cc12,x,x,-8.8,11.0,8.3
CCN(CC)c1ccc(/C=N/NC(=O)c2ccco2)c(O)c1,88.9*,x,-12.6,-1.8,1.7
CCOC(=O)c1c(NC(=O)COC(=O)c2ccc(C)s2)sc2c1CC(C)(C)NC2(C)C,12.7,63.4*,5.7,-5.3,-5.8
COc1ccc(NC(=S)Nc2ccc3nc(C)c(C)nc3c2)cc1,-5.5,1.8,19.9,6.2,5.9
C=CCN1C/C(=C/c2ccccc2)N2C(=O)CC(c3ccccc3)N=C12 (stereo unspecified),x,x,x,5.1,x
CC(=O)OCCNc1cc(SCc2ccco2)c2nonc2c1[N+](=O)[O-],-25.9,0.5,x,x,x
O=C(O)CSc1nnc(NC(=O)c2ccc3c(c2)OCO3)s1,u,-13.7,-15.6,-6.2,-2.3
C[C@@H]1[C@@H](c2ccccc2)c2cc3ccccc3nc2C(=O)C[C@@H]1C(=O)N1CCCC1,x,x,x,-5.7,x
COc1cccc(N(C)C(=O)[C@@H](C2CC2)[C@@H](O)c2ccc(C(C)=O)cc2)c1,x,x,x,0.0,x
C/C=C/c1cccc(-c2nc(C(=O)NC3CCC3)cc3c2[C@H](CCO)N(S(=O)C(C)(C)C)C3)c1 (stereo partly specified),x,x,9.9,3.7,-4.9
Cc1nn(CC(O)CN2c3ccccc3Sc3ccccc32)c(C)c1Br (stereo unspecified),7.7,100.1*,2.2,-2.2,-10.7
Cc1cccc(/C=N/NC(=O)c2ccccc2OCc2cccc(Br)c2)n1,5.5,60.9*,7.5,-15.4,-6.4
N#CC(c1cccc(Cl)c1)c1ccc2c(C(F)(F)F)cc(C(F)(F)F)nc2n1 (stereo unspecified),6.4,95.0*,1.1,-6.4,-3.8
COc1ccc(/C=N\NC(=O)c2cc(O)c(O)c(O)c2)cc1COc1ccc(C(=O)OCC(C)C)cc1,66.4,89.6*,2.3,25.1*,18.4
Oc1ccc(-c2c(C3=CCCCC3)sc3ccccc23)cc1,-9.3,56.1*,8.2,3.4,9.7
O=C(O)c1ccc(N/N=C/c2ccc(OC(=O)c3cccc(Cl)c3)cc2)cc1,2.9,56.8*,-3.4,-6.9,-3.5
Cc1cc(O)c(-c2cc(C(=O)Nc3ccc(S(=O)(=O)N4CCOCC4)cc3)[nH]n2)cc1C,-5.8,12.9,9.2,-52.7,2.3
O=S(=O)(Nc1cc(Sc2cccc3cccnc23)c(O)c2ccccc12)c1ccc(F)cc1,2.1,87.4*,10.7,-7.4,-4.8
CCCCS(=O)(=O)N1CCCc2nc(-c3ccc(OC)cc3)ccc21,x,x,4.5,-1.7,-1.3
SMILES,Calb FLC,SKKanGAS inh,ARFGAP1 inh,HGIII-sPLA2 inh,ASAP1 inh
O=Nc1c(O)c2ccccc2c2ccccc12,94.3*,66.2*,-4.6,-120.8,5.3
C=CCc1c(C)c(C#N)c2nc3ccccc3n2c1NCCN(C)C,91.2*,-1.3,-0.9,-4.8,1.3
Cc1cc(C)n(-c2nc3sc4c(c3c(=O)[nH]2)CCCC4)n1,-25.3,93.4*,x,x,x
O=C(CCc1ccccc1)Nc1nnc(-c2ccc3c(c2)CCCC3)o1,12.4,85.2*,-6.9,-1.2,11.0
O=C(Nc1ccc(F)cc1)OCc1cn(Cc2ccc(C(F)(F)F)cc2)nn1,x,x,x,-8.6,x
c1ccc(CSc2ncnc3ccccc23)cc1,-14.7,26.7,-2.9,-3.9,-10.7
C[C@H](c1ccccc1)N1C[C@@H](COCc2ccccc2)Oc2cccc(N3CCCC3)c2S1(=O)=O,x,x,-9.9,-3.7,-16.2
c1csc(CNc2ncnc3ccc(-c4ccc5c(c4)OCO5)cc23)n1,x,x,x,-0.4,x
O=C(/C=C/c1cccc(C(F)(F)F)c1)Nc1cccc(C(F)(F)F)c1,-2.5,88.1*,11.6,-14.4,17.8
N#Cc1nc(-c2ccccc2Cl)oc1N1CCN(C(=O)c2ccco2)CC1,2.5,69.1*,-2.2,5.5,6.5
COCc1[nH]nc2c1C(c1cccc(C(F)(F)F)c1)N(c1ccccc1)C2=O (stereo unspecified),x,x,0.2,-3.4,-12.1
COCCNC(=S)N(C)[C@H]1C[C@H]2c3[nH]c4c(-c5cccc(C)c5)cccc4c3CCN2C[C@H]1[C@H](C)O,x,x,x,-0.5,x
C1=C(c2cn(-c3nc4ccccc4s3)nn2)CCCC1,x,x,-2.2,-4.0,4.3
COC(=O)[C@]12C[C@H](CC(=O)N3CCSCC3)C(=O)N(Cc3ccccc3)C1=C[C@H](COCc1ccccc1)O[C@@H]2C,x,x,x,-1.7,x
CC1CCC(NC(=O)CCNC(=O)c2ccccc2)CC1 (stereo unspecified),106.9*,-4.8,-1.5,1.9,5.8
CC12CCC(CC1)C(C)(C)O2,5.8,100.3*,17.8,-2.5,-11.6
CC(C)(C)NC(=O)CN(c1cccc([N+](=O)[O-])c1)S(=O)(=O)c1ccccc1,0.1,1.9,-8.1,-2.5,8.1
COc1ccc(/C=N/n2cnc3c([nH]c4ccc(C)cc43)c2=O)cc1CN1CCCC1,-11.2,25.7,-2.5,-2.4,10.0
COC(=O)c1ccc(Cn2ccc3ccc(-c4ccc5ccn(C(=O)c6ccc(C)cc6)c5c4)cc32)cc1,x,x,x,0.4,x
CCCC(=O)NC(c1ccc(OC)c(OC)c1)c1cc(Cl)c2cccnc2c1O (stereo unspecified),13.1,22.8,7.2,4.6,2.5
COc1cccc(-c2nnc(NC(=O)c3ccc(S(=O)(=O)N4CC(C)OC(C)C4)cc3)o2)c1 (stereo unspecified),5.8,92.8*,11.0,-2.8,0.8
O=C(NNC(=S)NCc1ccco1)c1ccc(Cl)s1,6.1,-7.8,0.4,-14.1,-0.5
Cc1cc2c(c(=O)o1)[C@@]1(C(=O)N(C)c3ccccc31)C1=C(CC(C)(C)OC1=O)O2,x,x,-0.7,1.5,-8.7
O=C(Nc1cccc(-c2cnc3ccccc3n2)c1)c1ccco1,u,7.4,2.3,-15.2,0.2
C(=C\c1ccccc1)/CN1CCN(C(CCc2ccccc2)c2nnnn2C2CCCC2)CC1 (stereo unspecified),x,x,-10.8,-18.4,-1.7
O=C(NC(=S)Nc1ccccc1N1CCOCC1)c1cccs1,26.5,5.6,1.7,5.8,-1.0
